Assay results from ChEMBL document CHEMBL1833955, “Optimization of (arylpiperazinylbutyl)oxindoles exhibiting selective 5-HT₇ receptor antagonist activity” (J Med Chem, 2011).

Key:
[1] = target: Adrenergic receptor alpha-1 (Rattus norvegicus) (UniProt P15823+P23944+P43140); experiment: Displacement of [3H]prazosin from alpha1-adrenergic receptor in rat frontal cortex membrane at 10^-7 M after 45 mins by scintillation spectrometry; assay type: cell membranes
How it was run: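 Rat frontal cortex membranes (tissue frozen on dry ice, homogenized in 50 mM Tris-HCl pH 7.7, washed by repeated 40 000 g spins at 4 °C) incubated with 0.6 nM [3H]prazosin, 45 min at 25 °C, triplicates; nonspecific binding with 10 μM prazosin. Filtration over GF/B filters presoaked in 0.05% polyethylenimine, scintillation counting; single test concentration 10^-7 M.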

[2] = target: 5-hydroxytryptamine receptor 7 (Homo sapiens, UniProt P34969); experiment: Displacement of [3H]CT from human 5-HT7 receptor expressed in CHO cells by scintillation spectrometry; assay type: cell-based
Chain of 5-hydroxytryptamine receptor 7 (P34969 whole entry): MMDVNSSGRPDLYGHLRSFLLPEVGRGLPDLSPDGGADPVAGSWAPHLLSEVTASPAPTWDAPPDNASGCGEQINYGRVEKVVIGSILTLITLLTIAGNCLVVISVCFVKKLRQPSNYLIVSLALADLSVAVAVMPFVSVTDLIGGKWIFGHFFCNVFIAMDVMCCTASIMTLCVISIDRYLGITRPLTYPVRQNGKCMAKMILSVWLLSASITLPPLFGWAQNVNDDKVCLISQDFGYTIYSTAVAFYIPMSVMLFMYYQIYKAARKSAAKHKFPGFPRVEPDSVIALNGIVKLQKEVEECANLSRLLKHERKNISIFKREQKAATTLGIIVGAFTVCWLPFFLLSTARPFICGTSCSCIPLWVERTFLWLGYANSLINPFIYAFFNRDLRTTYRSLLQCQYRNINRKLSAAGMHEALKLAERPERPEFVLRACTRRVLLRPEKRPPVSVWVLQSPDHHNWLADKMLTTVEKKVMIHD
How it was run: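 Cloned human 5-HT7 receptor from CHO cells, run under the supplier's recommended conditions with [3H]CT. Nonspecific binding with 25 μM clozapine. Ended by GF/C filtration, then scintillation counting. Ki taken from two nine-concentration displacement curves run in triplicate, single-site fit.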

[3] = target: T1, 5-hydroxytryptamine receptor 1A (Rattus norvegicus, UniProt P19327); experiment: Displacement of [3H]8-OH-DPAT from 5-HT1A receptor in rat frontal cortex membrane after 45 mins by scintillation counting; assay type: cell membranes
T1 sequence (P19327 whole entry): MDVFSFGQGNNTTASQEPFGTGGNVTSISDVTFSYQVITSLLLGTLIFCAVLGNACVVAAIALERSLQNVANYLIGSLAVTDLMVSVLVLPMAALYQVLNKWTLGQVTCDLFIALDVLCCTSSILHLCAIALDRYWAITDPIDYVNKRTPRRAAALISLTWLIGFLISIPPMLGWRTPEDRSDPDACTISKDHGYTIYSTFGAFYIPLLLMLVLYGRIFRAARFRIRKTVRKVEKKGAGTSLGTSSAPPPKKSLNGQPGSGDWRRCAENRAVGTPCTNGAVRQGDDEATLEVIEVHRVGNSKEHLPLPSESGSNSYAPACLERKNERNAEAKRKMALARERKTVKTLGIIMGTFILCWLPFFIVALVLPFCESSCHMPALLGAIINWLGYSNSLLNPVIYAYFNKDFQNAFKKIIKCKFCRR
How it was run: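 Membranes from adult rat frontal cortex, prepared in 50 mM Tris-HCl pH 7.7 with washes and a 37 °C preincubation. Incubation buffer: 6.66 mM CaCl2, 16.66 μM pargyline, 0.166% ascorbic acid. Ligand 1.5 nM [3H]8-OH-DPAT; 10 μM 5-HT defines nonspecific binding. 45 min at 25 °C, GF/B filtration, scintillation counting. Triplicates; Ki from two nine-point curves, single-site fit.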

Chain of Adrenergic receptor alpha-1 (Rattus norvegicus) (P15823 whole entry, looked up): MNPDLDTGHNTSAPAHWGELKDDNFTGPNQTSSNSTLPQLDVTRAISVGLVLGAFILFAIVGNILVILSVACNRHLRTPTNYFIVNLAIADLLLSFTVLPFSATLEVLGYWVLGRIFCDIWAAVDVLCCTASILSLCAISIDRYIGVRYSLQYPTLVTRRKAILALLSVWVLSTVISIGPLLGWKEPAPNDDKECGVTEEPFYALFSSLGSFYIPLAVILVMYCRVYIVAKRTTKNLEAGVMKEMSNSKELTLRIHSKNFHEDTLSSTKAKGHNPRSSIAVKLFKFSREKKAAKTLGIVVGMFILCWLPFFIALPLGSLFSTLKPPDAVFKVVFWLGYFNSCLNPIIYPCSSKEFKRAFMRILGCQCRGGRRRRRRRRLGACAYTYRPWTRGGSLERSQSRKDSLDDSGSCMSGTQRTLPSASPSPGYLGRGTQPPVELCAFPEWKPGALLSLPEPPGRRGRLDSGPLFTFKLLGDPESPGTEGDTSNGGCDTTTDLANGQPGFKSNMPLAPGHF
Chain of Adrenergic receptor alpha-1 (Rattus norvegicus) (P23944 whole entry, looked up): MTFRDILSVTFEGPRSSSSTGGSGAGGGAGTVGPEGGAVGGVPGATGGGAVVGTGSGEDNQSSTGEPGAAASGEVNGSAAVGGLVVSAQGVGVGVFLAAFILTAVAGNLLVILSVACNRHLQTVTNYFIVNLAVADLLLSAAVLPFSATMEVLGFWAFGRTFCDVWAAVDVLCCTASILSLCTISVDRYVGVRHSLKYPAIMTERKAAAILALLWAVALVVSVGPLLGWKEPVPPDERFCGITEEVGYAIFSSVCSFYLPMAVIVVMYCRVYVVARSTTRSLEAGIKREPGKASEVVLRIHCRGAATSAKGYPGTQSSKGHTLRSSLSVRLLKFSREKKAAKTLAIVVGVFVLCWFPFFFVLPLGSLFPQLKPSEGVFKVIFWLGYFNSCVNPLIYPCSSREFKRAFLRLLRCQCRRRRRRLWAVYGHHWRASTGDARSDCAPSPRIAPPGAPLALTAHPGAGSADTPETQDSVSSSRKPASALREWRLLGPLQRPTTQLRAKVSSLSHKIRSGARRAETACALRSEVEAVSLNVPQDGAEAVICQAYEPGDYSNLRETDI
Chain of Adrenergic receptor alpha-1 (Rattus norvegicus) (P43140 whole entry, looked up): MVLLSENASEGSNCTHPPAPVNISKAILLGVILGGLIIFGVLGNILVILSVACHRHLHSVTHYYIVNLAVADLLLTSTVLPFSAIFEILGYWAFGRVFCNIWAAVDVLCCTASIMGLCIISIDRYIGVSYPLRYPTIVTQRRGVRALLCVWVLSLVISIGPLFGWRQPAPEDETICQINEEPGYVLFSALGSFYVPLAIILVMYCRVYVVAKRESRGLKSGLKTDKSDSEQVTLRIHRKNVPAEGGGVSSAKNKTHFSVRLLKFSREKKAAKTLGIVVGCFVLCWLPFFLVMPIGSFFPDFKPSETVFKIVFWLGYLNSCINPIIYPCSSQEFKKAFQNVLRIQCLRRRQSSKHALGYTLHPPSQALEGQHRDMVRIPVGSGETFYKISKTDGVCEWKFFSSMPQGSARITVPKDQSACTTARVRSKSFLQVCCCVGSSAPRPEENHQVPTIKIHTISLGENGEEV

O=C1Nc2ccc(F)cc2C1CCCCN1CC=C(c2cccc(C(F)(F)F)c2)CC1 (stereo not drawn)
inhibition [1]: 11%
Ki [2]: 40 nM
Ki [3]: 55 nM
